Only some compounds are listed: those with a hit (about 3.1% of all), similar ones and a draw of the others.
rRNA inh HTS – reduced GFP signal of wild-type E. coli, primary screen, bacterial rRNA inhibitor project, GFP/RFP fluorescence, OD600, single point; E. coli WT GFP vs humanized-ribosome RFP mutants, 24 h; hits give low values; DMSO median 0, no signal -100; GFP signal change (wild-type ribosome), % (concentration not given with the values); 350,000 compounds, 1.6% hits;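 active = significant combined selectivity score with lowered wild-type GFP, culture density cut under 30%, mutant RFP and density less affected; inactive = any of these conditions unmet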
E-selectin induc – E-selectin induction in HUVECs, primary screen, imaging, HUVEC, immunofluorescence imaging, single point; 260,000 compounds, 0.37% hits; AID 686992, 2013; normalized: neutral wells 0, TNF-alpha wells 100; P16581; activation, % at 7.58 µM;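 active = mean E-selectin-positive cell signal at least 10% of the positive control, reached in at least 60% of replicates, without over 20% cell loss; inconclusive = no rule given, readout overlaps actives, possibly toxicity-flagged; inactive = the rest, including those meeting only one limit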
Target sequence (P16581 whole entry, looked up): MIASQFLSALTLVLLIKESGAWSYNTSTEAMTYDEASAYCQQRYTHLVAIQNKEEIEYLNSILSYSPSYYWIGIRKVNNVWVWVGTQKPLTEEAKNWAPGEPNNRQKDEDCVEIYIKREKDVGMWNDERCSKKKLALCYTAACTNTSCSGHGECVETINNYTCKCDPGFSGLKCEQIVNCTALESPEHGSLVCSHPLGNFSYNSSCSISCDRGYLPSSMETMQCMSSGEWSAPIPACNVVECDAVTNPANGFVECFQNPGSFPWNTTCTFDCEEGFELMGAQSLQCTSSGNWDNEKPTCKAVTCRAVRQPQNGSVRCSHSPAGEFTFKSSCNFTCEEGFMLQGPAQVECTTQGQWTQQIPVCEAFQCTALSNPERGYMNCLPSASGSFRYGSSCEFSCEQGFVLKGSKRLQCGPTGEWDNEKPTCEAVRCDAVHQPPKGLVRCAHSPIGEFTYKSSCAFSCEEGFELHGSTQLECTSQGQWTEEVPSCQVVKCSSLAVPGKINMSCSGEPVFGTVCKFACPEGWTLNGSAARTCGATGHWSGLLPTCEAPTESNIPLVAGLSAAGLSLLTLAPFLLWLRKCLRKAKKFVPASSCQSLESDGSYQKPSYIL
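assay system = HUVEC, human umbilical vein endothelial cells | input = 3,000 HUVEC seeded per well | medium = EGM-2 growth medium on 0.1% gelatin-coated wells | dosing = one compound dose added by pin transfer | signal = immunofluorescence imaging | read-out basis = % PE-positive cells | control set = TNF-alpha, DMSO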
Cneo AK release – Cryptococcus neoformans cell lysis inducers, primary screen, AK release luminescence, single concentration; lysis activity, % at 15 µM; C. neoformans lysis, adenylate kinase release luminescence, 4 h; normalised: neutral wells 0, clomiphene wells 100; AID 651654, 2012; 360,000 compounds, 0.2% hits;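 active = mean lysis activity across replicates of at least 80%, whatever share of replicates individually reach that level; inactive = mean lysis activity below 80%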
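Schedule: static 4 h at 37 °C with compound, 1 h detection; system: C. neoformans cells; benchmarks: Clomiphene as positive control; buffer or medium: fresh YPD medium; measure: luminescence rise reflecting yeast cell lysis; measured by: luminescent adenylate kinase detection reagent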
miR-122 sensor – miR-122 Renilla sensor signal increase in Huh7, primary screen, miR-122 inhibitor project, cell-based, single point, plate reader; 340,000 compounds, 0.3% hits; activation (reporter increase), % at 12.5 µM; Huh7 miR-122 Renilla luciferase sensor, 48 h; neutral wells = 0, positive control = 100;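 active = mean replicate activation score at least 90 and every replicate individually at or above 90; inconclusive = only one of the two criteria met; inactive = neither criterion met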;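 also: higher luciferase means less miR-122 activity so hits act as miR-122 inhibitors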
DENV2 CPE rescue – inhibitors of DENV2 cytopathic effect, primary screen, cell-based, plate reader, single concentration | CPE inhibition, % at 9.99 µM | DENV2-infected cells, cytopathic effect rescue | 350,000 compounds, 1.7% hits; in the data active = CPE inhibition above about 20%, passing the limit was not always enough; inconclusive = no clear call, values can overlap the other calls; tested in BHK-21 cells;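 also: 0% = median of neutral control wells and 100% = median of positive control wells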
Active calls of the source: *; ? = inconclusive; . = no result given; [ ] = another dose, or the depositor's remark.

SMILES | rRNA inh HTS | E-selectin induc | Cneo AK release | miR-122 sensor | DENV2 CPE rescue
CCCN1C(=O)C(O)(C2CC(=O)CC(C)(C)O2)c2ccccc21 (stereo not drawn) | . | . | 126.1* | -3.1 | .
CCS(=O)(=O)N1CCCCN2[C@H](C1)[C@H](c1ccc(-c3ccc(C#N)cc3)cc1)[C@@H]2CO | 1.8 | -0.6 | 0.8 | 0.7[16.7 µM] | 1.9
O=C(C[C@H]1CC[C@@H]2[C@H](COC[C@@H](O)CN2C(=O)Nc2ccc(Cl)c(Cl)c2)O1)NCc1ccc(Cl)cc1 | -60.3 | 0.1 | -5.6 | -16.1[16.7 µM] | -7.1
COc1ccc(NC(=O)N(C)C[C@@H]2Oc3c(NC(=O)Nc4ccc(C(F)(F)F)cc4)cccc3C(=O)N([C@H](C)CO)C[C@@H]2C)cc1 | -1.0 | -8.3 | . | -2.1[16.7 µM] | .
Fc1ccc(NC(=S)Nc2ccccc2N2CCOCC2)cc1Cl | -26.8* | 2.0 | . | . | 11.6
CO[C@H]1CN(C)C(=O)c2ccc(NC(=O)CC(F)(F)F)cc2OC[C@@H](C)N(CC2CC2)C[C@@H]1C | 2.8 | . | . | . | .
CCn1c(SCC(=O)N(C)Cc2ccc(OC)c(F)c2)nc2cc(S(N)(=O)=O)ccc21 | -0.6 | 42.3* | -2.1 | -2.0 | 2.1
CCCNC(=O)NC[C@H]1CC[C@@H]2[C@@H](CN2S(=O)(=O)c2ccccc2[N+](=O)[O-])O1 | . | . | . | . | 11.7
O=C(c1ccccc1)N1CC2(C1)[C@H](c1ccccc1)[C@@H](CO)N2Cc1cccnc1 | -1.5 | 0.7 | . | . | -11.5
COc1ccccc1C#Cc1ccc([C@H]2[C@H]3CN(C(=O)C4CC4)CCCCN3[C@H]2CO)cc1 | . | . | 55.1 | -26.6[16.7 µM] | -10.8
C[C@H](CO)N1C[C@H](C)[C@H](CN(C)S(=O)(=O)c2ccc(C(F)(F)F)cc2)OCc2ccccc2-c2ccccc2C1=O | -0.4 | 2.2 | -1.9 | . | 33.1*
C[C@@H]1CN([C@@H](C)CO)C(=O)c2cc(NC(=O)C3CCCCC3)ccc2O[C@@H](C)CCCCO[C@@H]1CN(C)C(=O)Nc1cccc2ccccc12 | -7.9 | 1.8 | -1.6 | -1.7[16.7 µM] | -1.0
Cc1ccc(C)c(N2CCN(C(=O)CCc3nc(-c4ccccc4)no3)CC2)c1 | -19.6 | -0.1 | 4.6 | 4.7 | 20.3*
Cc1cccn2c(Nc3ccccc3)c(-c3ccccn3)nc12 | -43.0* | 6.2 | 13.0 | 12.9 | .
COc1ccc(S(=O)(=O)N(C)C[C@@H]2OCCCC[C@@H](C)Oc3ccc(NC(=O)NC4CCCCC4)cc3C(=O)N([C@H](C)CO)C[C@@H]2C)cc1 | 4.6 | . | -1.5 | -1.5[16.7 µM] | -1.2
COc1ccc2c3c(n(C)c2c1)[C@H](CO)N(CC1CCCCC1)CC31CCN(C(=O)CN(C)C)CC1 | 3.1 | -0.1 | . | . | 12.2
Cc1ccc(S(=O)(=O)Nc2ccc3c(c2)CC(=O)N([C@H](C)CO)C[C@H](C)[C@@H](CN(C)S(=O)(=O)c2ccc(C)cc2)O3)cc1 | -1.2 | 0.1 | -0.2 | -0.2[16.7 µM] | 66.9*
Cn1nc(C(C)(C)C)cc1N1C(=O)CCC1(C)C(=O)Nc1ccc2c(c1)OCCO2 (stereo not drawn) | 3.4 | 0.3 | -0.3 | -2.8 | 24.1*
COc1ccc(C(=O)N2CCC2(C)C(=O)O)cc1F (stereo not drawn) | 7.7 | 0.0 | 0.1 | -5.3 | 78.9*
O=S(=O)(Cc1ccccc1)N1CCCCN2[C@H](CO)[C@@H](c3ccc(-c4ccc(F)cc4)cc3)[C@H]2C1 | -6.8 | 0.2 | -1.9 | -4.8[16.7 µM] | 40.9*
CNC(=O)C[C@@H]1CC[C@H]2[C@@H](COc3ccc(NC(=O)c4ccc5c(c4)OCO5)cc3C(=O)N2C)O1 | -0.1 | 0.0 | -3.1 | 12.5[16.7 µM] | 15.7
C/C=C/c1ccc([C@@H]2[C@H]3CN(C(=O)Nc4ccc(OC)cc4)CCCCN3[C@H]2CO)cc1 | -0.2 | -0.1 | 114.3* | 14.8[16.7 µM] | 5.2
O=C(c1ccco1)N1CCN(C(=O)c2ccc(-c3cccc(C(F)(F)F)c3)o2)CC1 | -3.1 | . | . | . | 101.0*
COc1ccc2c3c(n(C)c2c1)[C@H](CO)N(S(C)(=O)=O)CC31CN(C(=O)C2CCCC2)C1 | -1.4 | 0.2 | . | . | 8.7
COc1ccc(/C=C2/C(=O)N(c3cccc(F)c3)N=C2C)c(OC)c1 | 3.5 | . | 0.0 | 1.2 | 37.1*
SMILES | rRNA inh HTS | E-selectin induc | Cneo AK release | miR-122 sensor | DENV2 CPE rescue
COC(=O)C1=COC(OC2OC(CO)C(O)C(O)C2O)C2C(C)CC(=O)C12 (stereo not drawn) | . | . | -1.5 | 0.6 | -6.3
C[C@H]1CN([C@@H](C)CO)C(=O)c2cc(-c3ccncc3)cnc2O[C@@H]1CN(C)C(=O)C1CC1 | 4.7 | 0.1 | . | 1.8[16.7 µM] | .
CCN(Cc1ccccc1)c1ccc(/C=N/N=C(N)N)cc1 | -57.9 | . | 3.6 | -22.5 | 1.0
CCC(=O)N1CCC2(CC1)CN(C(=O)c1cnccn1)[C@H](CO)c1c2c2ccc(OC)cc2n1C | 4.5 | -0.4 | . | . | 0.8
COc1ccc(/C=C/c2nc(-c3ccccc3O)n[nH]2)cc1OC | . | . | -19.2 | 1.9 | .
C/C=C/c1ccc([C@H]2[C@H]3CN(C(=O)c4cccc(F)c4)CC(=O)N3[C@H]2CO)cc1 | 4.1 | -0.2 | . | . | 15.7
Cc1ccccc1NC1=C(C(=O)c2ccccc2)N(C)S(=O)(=O)c2ccccc21 | . | . | -0.2 | -5.1 | .
Cc1noc(C)c1NC(=O)Nc1ccc2c(c1)CC(=O)N([C@H](C)CO)C[C@H](C)[C@@H](CN(C)C(=O)Nc1ccc(F)cc1)O2 | 0.5 | 9.8 | 18.3 | 9.1[16.7 µM] | -0.5
COc1ccc2c3c(n(C)c2c1)[C@H](CO)N(C(=O)CN(C)C)CC31CN(S(C)(=O)=O)C1 | 6.5 | 0.2 | . | . | 7.4
COCC(=O)Nc1ccc2c(c1)C(=O)N(C)C[C@@H](OC)[C@H](C)CN(C(C)=O)[C@@H](C)CO2 | 0.7 | 0.3 | -1.2 | 30.6[16.7 µM] | 32.2*
Oc1ccc(Cl)cc1CNCc1cccc2ccccc12 | -23.5* | -0.1 | -11.2 | 4.8 | 0.4
CC(=O)c1ccc(N(C)C)cc1 | . | . | -2.1 | 1.0 | .
C[C@@H]1CN([C@H](C)CO)C(=O)c2cccc(NC(=O)Nc3ccc(C(F)(F)F)cc3)c2O[C@H]1CN(C)S(=O)(=O)c1ccccc1 | -2.6 | 0.7 | . | -2.4[16.7 µM] | .

High-throughput results (PubChem BioAssay)
